Screening data as filed in PubChem BioAssay.
DENV2 CPE rescue: inhibitors of DENV2 cytopathic effect, primary screen, cell-based, plate reader, single concentration. DENV2-infected cells, cytopathic effect rescue. CPE inhibition, % at 9.99 µM. hit rate 1.7% among 350,000; in the data active = CPE inhibition above about 20%, passing the limit was not always enough; inconclusive = no clear call, values can overlap the other calls; tested in BHK-21 cells;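 note: 0% = median of neutral control wells and 100% = median of positive control wells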
Statin myotox sup: suppressors of statin myotoxicity in C2C12 myotubes, primary screen, cell-based, single point, plate reader; C2C12 myotubes + simvastatin, ATP luminescence, 48 h; scaled: DMSO 0, geranylgeraniol control 100; hit rate 0.78% among 330,000; rescue of ATP level, % at 7.49 µM; AID 602340, 2012;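 active = mean ATP rescue above about 67%, or every replicate alone reaching that limit, limit read from the data, passing the limit was not always enough; inconclusive = no clear call, values can overlap the other calls; inactive = mean under the limit and some replicate under it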;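 note: myotubes were challenged with 10 µM simvastatin during compound exposure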
Cneo AK release: Cryptococcus neoformans cell lysis inducers, primary screen, AK release luminescence, single concentration | lysis activity, % at 15 µM | C. neoformans lysis, adenylate kinase release luminescence, 4 h; normalised: neutral wells 0, clomiphene wells 100 | hit rate 0.2% among 360,000;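 active = mean lysis activity across replicates of at least 80%, whatever share of replicates individually reach that level; inactive = mean lysis activity below 80%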
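Assay system: log-phase C. neoformans yeast / Quantity: yeast cell density of 5 × 10^6 cells/mL / Medium: fresh YPD growth medium / Compound: single dose / Timing: static 4 h at 37 °C with compound, 1 h detection / Measured by: adenylate kinase release luminescence / Read-out: lysis from increased AK signal / Benchmarks: Clomiphene as positive lysis control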
Xi reactivation: activators of inactive X chromosome reactivation, primary screen, imaging, XiGFP fibroblasts, GFP high-content imaging, set 2; AID 743238, 2013; activation, % at 7.58 µM; hit rate 0.055% among 360,000; XiGFP mouse fibroblasts, % GFP-positive cells imaging, 3 d; cells co-treated with 5-aza-dC sensitizer; scaled so ellipticine positive control = 100%;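 active = mean normalized replicate activation at least 10% and every replicate at or above 10%; inconclusive = only one of the two criteria met; inactive = mean below 10% and not all replicates reach 10%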;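 note: 0% = median of on-plate neutral control wells and 100% = ellipticine 6 µM median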
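System: SV40-immortalized XiGFP fibroblast cells, line 68-5-11 / Incubation: 3-day compound exposure, then 15 min fixation at room temperature / Compound: single concentration per compound, delivered by pin transfer / Buffer or medium: DMEM plus 5-aza-dC sensitizer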
Active calls of the source: *; ? = inconclusive; . = not tested or not shown; ! = not active in a repeat. Hits are enriched below; roughly 2.1% of the tested compounds scored in any of these assays.

SMILES	DENV2 CPE rescue	Statin myotox sup	Cneo AK release	Xi reactivation
O=C1CC(c2cccs2)c2cc3c(cc2N1)OCO3 (stereo not given)	.	116*	-7	.
C[C@H](NC(=O)C[C@@H]1CC[C@@H]2[C@H](COC[C@@H](O)CN2C(=O)Nc2cccc(F)c2)O1)c1ccccc1	2	-17	90*	0
CCc1ccccc1NC(=S)N(Cc1cccnc1)Cc1ccco1	4	.	.	0
CCOc1ccc(CCNC(=O)c2ccc(C)c(NC3=NC4CS(=O)(=O)CC4S3)c2)cc1 (stereo not given)	?	23	-1	0
O=C(Nc1ccccc1F)N1CC(=O)N2[C@H](CO)[C@@H](c3ccc(C#Cc4ccc(F)cc4)cc3)[C@@H]2C1	22*	.	.	0
O=C(Cc1cccnc1)N[C@H]1CC[C@@H](CCn2cc(-c3ccccc3F)nn2)O[C@H]1CO	7	3	6	1
C[C@H]1CN([C@@H](C)CO)C(=O)c2c(c3ccccc3n2C)-c2ccccc2CO[C@@H]1CN(C)Cc1ccc(O)cc1	-3	.	.	0
C[C@H]1CN([C@@H](C)CO)C(=O)c2cc(C#CC3(O)CCCC3)cnc2O[C@@H]1CN(C)Cc1cccnc1	-3	14	101*	-1
CC(OC(=O)c1ccccc1NCCO)C(=O)NC1CCCCC1C (stereo not given)	69*	-2	3	0
O=S(=O)(N[C@H]1CC[C@@H](CCn2cc(-c3ccccn3)nn2)O[C@H]1CO)c1cccc(F)c1	?	-6	1	0
O=C(C[C@H]1CC[C@H]2[C@@H](COC[C@@H](O)CN2S(=O)(=O)c2ccc(Oc3ccccc3)cc2)O1)NCCN1CCCCC1	-11	-3	0	0
C[C@@H]1CN([C@@H](C)CO)C(=O)Cc2cc(N(C)C)ccc2O[C@H]1CN(C)S(C)(=O)=O	.	-23	.	0
O=C1N2CCCCC1(c1ccccc1)CCCC2	40*	.	.	0
O=C(CN1C(=O)CCS(=O)(=O)c2ccccc21)NCc1ccccc1	.	72*	3	.
COC(=O)[C@@]1(Cc2ccccc2CN=[N+]=[N-])COC(c2ccc(OCCCO)cc2)=N1	27*	.	1	.
CC1C(=O)N(Cc2cn(CC3CCCCC3)nn2)CCS(=O)(=O)N1Cc1ccc(-c2ccc(Cl)c(Cl)c2)cc1 (stereo not given)	57*	-5	.	0
COc1ccc(S(=O)(=O)N[C@@H]2CC[C@@H](CCn3cc(-c4cccc(F)c4)nn3)O[C@H]2CO)cc1	11	1	3	0
O=C(c1ccc(F)cc1)N1CC(=O)N2[C@@H](CO)[C@H](c3ccc(-c4ccccc4)cc3)[C@@H]2C1	6	.	.	0
CC1=CC(=O)C2=C(C)CCC3C(C)C(=O)OC3C12 (stereo not given)	22*	-8	0	.
O=C(C[C@@H]1C[C@@H]2c3cc(NC(=O)c4ccc5c(c4)OCO5)ccc3O[C@@H]2[C@H](CO)O1)NC1CCCC1	38*	2	-2	0
Cc1ccc(S(=O)(=O)Nc2ccc3c(c2)CC(=O)N([C@@H](C)CO)C[C@H](C)[C@H](CN(C)Cc2ccc(C(F)(F)F)cc2)O3)cc1	.	30	.	-1
CCS(=O)(=O)N1CC2(C1)[C@H](c1ccccc1)[C@@H](CO)N2C(=O)C1CC1	23*	.	.	0
Clc1ccccc1N1CCN(Cc2c[nH]c3ccccc23)CC1	-5	.	1	0
O=C(Nc1ccc2c(c1)CCC2)c1ccccc1	45*	-7	-20	0
CNC[C@@H]1OCCCC[C@H](C)Oc2ccc(NS(=O)(=O)c3c(C)noc3C)cc2C(=O)N([C@@H](C)CO)C[C@@H]1C	132*	.	13	0
SMILES	DENV2 CPE rescue	Statin myotox sup	Cneo AK release	Xi reactivation
C/C=C/c1ccc([C@@H]2[C@H](CO)N(CC3CCCC3)C23CN(C(=O)COC)C3)cc1	8	.	.	0
CCOC(=O)C1=NN(C(=O)Nc2ccc(OC)cc2)C2C(=O)N(c3cccc(C(F)(F)F)c3)C(=O)C12 (stereo not given)	.	102*	0	.
Cn1cc(CN(CCCN2CCOCC2)C(=S)Nc2cccc(Cl)c2)c2ccccc21	40*	.	-3	0
Cc1noc(C)c1S(=O)(=O)N(C)C[C@@H]1OCCCC[C@@H](C)Oc2ccc(NC(=O)Cc3ccccc3)cc2C(=O)N([C@@H](C)CO)C[C@@H]1C	52*	.	.	0
COc1ccc(NC(=O)N(C)C[C@H]2Oc3ccc(NC(=O)CCCN(C)C)cc3C(=O)N([C@H](C)CO)C[C@H]2C)cc1	2	5	56	0
O=C(N[C@@H]1CC[C@H](CCNS(=O)(=O)c2ccccc2)O[C@H]1CO)c1cccc(F)c1	7	-5	10	0
CSCCC(N=C1NS(=O)(=O)c2ccccc21)C(=O)NCCc1ccccc1 (stereo not given)	58*	.	-1	0
Cc1noc(C)c1NC(=O)N(C)C[C@H]1OCc2ccccc2-c2c(n(C)c3ccccc23)C(=O)N([C@H](C)CO)C[C@H]1C	-3	23	49	0
Cc1cccc(CN2CCN(C(=O)c3cccc4ccccc34)CC2)c1	43*	28	0	0
COc1ccc(NC(=O)Nc2ccc3c(c2)CC(=O)N([C@H](C)CO)C[C@H](C)[C@H](CN(C)S(=O)(=O)c2ccc(Cl)cc2)O3)cc1	-4	-147	.	0
CC=Cc1ccc2n(c1=O)C[C@H]1[C@H](CO)[C@@H](C(=O)Nc3ccc(-c4ccccc4)cc3)N(CC)[C@@H]21 (mixture of isomers)	-4	1	46	0
COc1ccc(S(=O)(=O)Nc2ccc3c(c2)CC(=O)N([C@H](C)CO)C[C@H](C)[C@H](CN(C)C(=O)NC(C)C)O3)cc1	64*	4	-3	-1
COCC(=O)Nc1ccc2c(c1)[C@@H]1C[C@H](CC(=O)NCc3ccccn3)O[C@H](CO)[C@@H]1O2	-6	1	0	1
Cc1cccc(-c2ccc([C@H]3[C@@H](CO)N4CCCCN(C(=O)c5ccncc5)C[C@H]34)cc2)c1	20*	37	5	0
C[C@@H]1CCCCO[C@H](CN(C)C(=O)c2ccccc2)[C@H](C)CN([C@@H](C)CO)C(=O)c2cc(NS(=O)(=O)c3cccs3)ccc2O1	10	38	-2	0
CCSc1nnc(-c2cccnc2)n1-c1ccc(Cl)c(C)c1	-5	111*	-3	.
C[C@@H]1CN([C@@H](C)CO)C(=O)c2cc(NC(=O)Nc3cccc4ccccc34)ccc2O[C@@H](C)CCCCO[C@H]1CN(C)CC1CCCCC1	28*	.	-2	-1
O=C(C[C@@H]1CC[C@H]2[C@@H](COC[C@H](O)CN2Cc2ccc(F)cc2)O1)NCc1ccccc1Cl	5	12	1	0
c1ccc(-c2cnn3c(-c4ccccc4)c(-c4ccccc4)nc3n2)cc1	.	.	.	99*
